The subject of data set [1] is Staphylococcus aureus. The data set is described as follows: Antibacterial activity against 10^4 CFU methicillin-resistant Staphylococcus aureus 08-1 after 18 hrs by CLSI agar dilution method. The class given is functional. The following applies: 08-1, 18 h. For orientation: Agar dilution tests growth on a series of plates holding different concentrations.
Data set [2] relates to Staphylococcus epidermidis. The data set is described as follows: Antibacterial activity against 10^4 CFU methicillin-resistant Staphylococcus epidermidis 09-2 after 18 hrs by CLSI agar dilution method. The class given is functional. Particulars: 09-2, 18 h.
Data set [3] deals with Escherichia coli. The data set is described as follows: Antibacterial activity against 10^4 CFU Escherichia coli ATCC 25922 after 18 hrs by CLSI agar dilution method. In kind it is functional. The following applies: ATCC 25922, 18 h.
The subject of data set [4] is Enterococcus faecalis. The data set is described as follows: Antibacterial activity against 10^4 CFU Enterococcus faecalis 08-10 after 18 hrs by CLSI agar dilution method. In kind it is functional. Particulars: 08-10, 18 h.
Data set [5] relates to Enterococcus faecium. Kind of data set: Antibacterial activity against 10^4 CFU Enterococcus faecium 08-2 after 18 hrs by CLSI agar dilution method. In kind it is functional. The following applies: 08-2, 18 h.
Data set [6] relates to Enterococcus faecalis. The data set is described as follows: Antibacterial activity against 10^4 CFU Enterococcus faecalis 08-12 after 18 hrs by CLSI agar dilution method. In kind it is functional. The following applies: 08-12, 18 h.
In data set [7] the test system is Klebsiella pneumoniae. The data set is described as follows: Antibacterial activity against 10^4 CFU Klebsiella pneumoniae 09-22 after 18 hrs by CLSI agar dilution method. The following applies: 09-22, 18 h. The class given is functional.
In data set [8] the test system is Staphylococcus aureus. Kind of data set: Antibacterial activity against 10^4 CFU methicillin-sensitive Staphylococcus aureus 08-1 after 18 hrs by CLSI agar dilution method. The class given is functional. The following applies: 08-1, 18 h.
The test system of data set [9] is Pseudomonas aeruginosa. Kind of data set: Antibacterial activity against 10^4 CFU Pseudomonas aeruginosa 09-32 after 18 hrs by CLSI agar dilution method. Particulars: 09-32, 18 h. The class given is functional.
Data set [10] has as its system Enterococcus faecium. Kind of data set: Antibacterial activity against 10^4 CFU Enterococcus faecium 06-7 after 18 hrs by CLSI agar dilution method. In kind it is functional. Particulars: 06-7, 18 h.
Data set [11] relates to Pseudomonas aeruginosa. The data set is described as follows: Antibacterial activity against 10^4 CFU Pseudomonas aeruginosa ATCC 27853 after 18 hrs by CLSI agar dilution method. The class given is functional. Particulars: ATCC 27853, 18 h.
For data set [12], the system named is Staphylococcus epidermidis. Kind of data set: Antibacterial activity against 10^4 CFU methicillin-sensitive Staphylococcus epidermidis 09-6 after 18 hrs by CLSI agar dilution method. The class given is functional. Particulars: 09-6, 18 h.
For data set [13], the system named is Klebsiella pneumoniae. The data set is described as follows: Antibacterial activity against 10^4 CFU Klebsiella pneumoniae 09-23 after 18 hrs by CLSI agar dilution method. The class given is functional. The following applies: 09-23, 18 h.
The subject of a further data set is Streptococcus pneumoniae. The data set is described as follows: Antibacterial activity against 10^4 CFU Streptococcus pneumoniae 08-4 after 18 hrs by CLSI agar dilution method. The following applies: 08-4, 18 h. In kind it is functional.
Data set [14] is described as follows: Cytotoxicity against MDCK cells after 48 hrs by CPE assay. The class given is cell-based, Canis lupus familiaris. Particulars: dog. Summed up:
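MDCK cells kept in Minimum Essential Medium with Earle's salt plus 10% fetal bovine serum at 37 °C, 5% CO₂. […] Medium then replaced by assay medium with or without compound. After 48 h exposure, viability read by CPE assay. CC₅₀ calculated by Reed–Muench analysis.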

Data set [15] relates to Escherichia coli. Kind of data set: Antibacterial activity against 10^4 CFU Escherichia coli 08-21 after 18 hrs by CLSI agar dilution method. In kind it is functional. Particulars: 08-21, 18 h.
Data set [16] deals with Staphylococcus aureus. The data set is described as follows: Antibacterial activity against 10^4 CFU Staphylococcus aureus ATCC 25923 after 18 hrs by CLSI agar dilution method. The following applies: ATCC 25923, 18 h. In kind it is functional.

In brackets after ≈: the same amount, converted by molar mass. A value given as a limit tells only on which side of the number the result lay.

What is called MIC is the lowest concentration found to suppress growth. High values mean a less susceptible organism, low ones a more susceptible organism. The term CC50 denotes the concentration at which the toxic effect on the cells reaches its halfway point. On to `CO/N=C1\CN(c2c(F)cc3c(=O)c(C(=O)O)cn(CCF)c3c2F)CCC1(C)N` (stereo not drawn), for which the MIC was determined as 0.25 µg/mL (≈ 0.586 µM) against Staphylococcus aureus [1]; 0.25 µg/mL (≈ 0.586 µM) in [2]; 32 µg/mL (≈ 75 µM) with Escherichia coli [3]; 128 µg/mL (≈ 300 µM) against Enterococcus faecalis [4]; 32 µg/mL (≈ 75 µM) in the data set on Enterococcus faecium [5]; 32 µg/mL (≈ 75 µM) in the data set with Enterococcus faecalis [6]. Further, the MIC against Klebsiella pneumoniae [7] worked out at 16 µg/mL (≈ 37.5 µM); against Staphylococcus aureus [8], 0.25 µg/mL (≈ 0.586 µM); with Pseudomonas aeruginosa [9] it was 0.5 µg/mL (≈ 1.17 µM); in the data set with Enterococcus faecium [10], 128 µg/mL (≈ 300 µM); with Pseudomonas aeruginosa [11], 2 µg/mL (≈ 4.69 µM); in data set [12] it was 0.25 µg/mL (≈ 0.586 µM). The MIC in the data set on Klebsiella pneumoniae [13] was found to be 32 µg/mL (≈ 75 µM); in the data set with Streptococcus pneumoniae it was 2 µg/mL (≈ 4.69 µM); against Escherichia coli [15] it was 32 µg/mL (≈ 75 µM); with Staphylococcus aureus [16], 0.125 µg/mL (≈ 0.293 µM). Further, in data set [14], the cytotoxic concentration (CC50) at 48 h was 36.6 µM.
Take `CCO/N=C1\CN(c2c(F)cc3c(=O)c(C(=O)O)cn(C4CC4)c3c2F)CCC1(C)N` (stereo not drawn): the MIC is 0.5 µg/mL (≈ 1.15 µM) against Staphylococcus aureus [1]; 0.5 µg/mL (≈ 1.15 µM) in data set [2]; 128 µg/mL (≈ 295 µM) against Escherichia coli [3]; 4 µg/mL (≈ 9.21 µM) against Enterococcus faecalis [4]; above 128 µg/mL in the data set on Enterococcus faecium [5]; above 128 µg/mL against Enterococcus faecalis [6]. Besides, the MIC was 4 µg/mL (≈ 9.21 µM) against Klebsiella pneumoniae [7]; 0.5 µg/mL (≈ 1.15 µM) in the data set with Staphylococcus aureus [8]; 4 µg/mL (≈ 9.21 µM) against Pseudomonas aeruginosa [9]; above 128 µg/mL in the data set with Enterococcus faecium [10]; 8 µg/mL (≈ 18.4 µM) in the data set with Pseudomonas aeruginosa [11]; 0.5 µg/mL (≈ 1.15 µM) in data set [12]. The MIC was above 128 µg/mL in the data set with Klebsiella pneumoniae [13], 4 µg/mL (≈ 9.21 µM) in the data set with Streptococcus pneumoniae, above 128 µg/mL against Escherichia coli [15] and 0.5 µg/mL (≈ 1.15 µM) against Staphylococcus aureus [16]. Further, half-maximal cytotoxicity in data set [14] (CC50 at 48 h) was put at 288 µM.
For `CO/N=C1\CN(c2c(F)cc3c(=O)c(C(=O)O)cn(C4CC4)c3c2OC(F)F)CCC1(C)N` (stereo not drawn), the MIC was 0.25 µg/mL (≈ 0.534 µM) in the data set on Staphylococcus aureus [1]; 0.25 µg/mL (≈ 0.534 µM) in [2]; 128 µg/mL (≈ 273 µM) in the data set on Escherichia coli [3]; 8 µg/mL (≈ 17.1 µM) in the data set with Enterococcus faecalis [4]; above 128 µg/mL with Enterococcus faecium [5]; above 128 µg/mL against Enterococcus faecalis [6]. Also, the MIC in the data set on Klebsiella pneumoniae [7] is 2 µg/mL (≈ 4.27 µM); against Staphylococcus aureus [8] it was 0.25 µg/mL (≈ 0.534 µM); against Pseudomonas aeruginosa [9] it was 2 µg/mL (≈ 4.27 µM); with Enterococcus faecium [10] it was above 128 µg/mL; with Pseudomonas aeruginosa [11] it was 4 µg/mL (≈ 8.54 µM); in data set [12], 0.25 µg/mL (≈ 0.534 µM). Also, the MIC in the data set with Klebsiella pneumoniae [13] was above 128 µg/mL; against Streptococcus pneumoniae, 0.25 µg/mL (≈ 0.534 µM); in the data set with Escherichia coli [15] it was above 128 µg/mL; in the data set with Staphylococcus aureus [16], 0.25 µg/mL (≈ 0.534 µM). In addition, the CC50 at 48 h in data set [14] worked out at 1070 µM.
`CCO/N=C1\CN(c2c(F)cc3c(=O)c(C(=O)O)cn(C4CC4)c3c2OC(F)F)CCC1(C)N` (stereo not drawn): the minimal inhibitory concentration (MIC) was 0.25 µg/mL (≈ 0.518 µM) against Staphylococcus aureus [1]; 0.25 µg/mL (≈ 0.518 µM) in data set [2]; 16 µg/mL (≈ 33.2 µM) in the data set on Escherichia coli [3]; 8 µg/mL (≈ 16.6 µM) against Enterococcus faecalis [4]; 128 µg/mL (≈ 265 µM) in the data set on Enterococcus faecium [5]; 32 µg/mL (≈ 66.3 µM) against Enterococcus faecalis [6]. Besides, the minimum inhibitory concentration (MIC) against Klebsiella pneumoniae [7] was 16 µg/mL (≈ 33.2 µM); in the data set with Staphylococcus aureus [8] it was 0.25 µg/mL (≈ 0.518 µM); against Pseudomonas aeruginosa [9], 16 µg/mL (≈ 33.2 µM); in the data set on Enterococcus faecium [10] it was 128 µg/mL (≈ 265 µM); against Pseudomonas aeruginosa [11], 4 µg/mL (≈ 8.29 µM); in data set [12], 0.25 µg/mL (≈ 0.518 µM). The MIC with Klebsiella pneumoniae [13] turned out to be 8 µg/mL (≈ 16.6 µM); with Streptococcus pneumoniae, 0.25 µg/mL (≈ 0.518 µM); in the data set on Escherichia coli [15] it was 128 µg/mL (≈ 265 µM); against Staphylococcus aureus [16], 0.125 µg/mL (≈ 0.259 µM). Besides, the 50% cytotoxic concentration (CC50) at 48 h in data set [14] came out at 518 µM.
`C[C@H]1COc2c(N3CCN(C)CC3)c(F)cc3c(=O)c(C(=O)O)cn1c23.C[C@H]1COc2c(N3CCN(C)CC3)c(F)cc3c(=O)c(C(=O)O)cn1c23.O` [LEVOFLOXACIN]: the minimum inhibitory concentration (MIC) against Staphylococcus aureus [1] was determined as 0.125 µg/mL; in data set [2] it was 0.25 µg/mL; with Escherichia coli [3], 2 µg/mL; with Enterococcus faecalis [4], 8 µg/mL; against Enterococcus faecium [5], 4 µg/mL; in the data set on Enterococcus faecalis [6], 8 µg/mL. Moreover, the MIC in the data set with Klebsiella pneumoniae [7] turned out to be 16 µg/mL; against Staphylococcus aureus [8], 0.125 µg/mL; in the data set with Pseudomonas aeruginosa [9], 16 µg/mL; against Enterococcus faecium [10] it was 16 µg/mL; in data set [12], 4 µg/mL; against Klebsiella pneumoniae [13], 16 µg/mL. Moreover, the figures for the MIC against Escherichia coli [15] and in the data set on Staphylococcus aureus [16] were 16 µg/mL and 0.25 µg/mL, respectively.
The compound `COc1c(N2C[C@@H]3CCCN[C@@H]3C2)c(F)cc2c(=O)c(C(=O)O)cn(C3CC3)c12` [MOXIFLOXACIN] had a CC50 at 48 h in data set [14] of 161 µM.

For the origin of these results see ChEMBL document CHEMBL1781961, “Synthesis and in vitro antibacterial activity of 7-(3-alkoxyimino-4-amino-4-methylpiperidin-1-yl) fluoroquinolone derivatives” (Eur J Med Chem, 2011).
